{"source": "ChEMBL document CHEMBL1142894", "about": "“Preparation of 5-aryl-3-alkylthio-l,2,4-triazoles and corresponding sulfones with antiinflammatory-analgesic activity” (Bioorg Med Chem, 2007)", "key": {"Mus musculus [1]": {"system": "Mus musculus", "experiment": "Antiinflammatory activity against carrageenan-induced paw edema in Swiss albino mouse assessed as swelling thickness at 50 mg/kg, po after 90 mins", "format": "functional", "method_in_brief": "(§1)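 Oral dosing in 0.5% CMC; vehicle to controls. Then carrageenan (0.5 mg/25 ll, freshly suspended in 154 mM saline) injected into the right hind paw subplantar tissue; saline into the left paw. Right-left footpad thickness difference measured by dial gauge calliper every 90 min over 6 h. Inhibition % is relative to vehicle control. n = 6; mean ± SEM.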"}, "Mus musculus [2]": {"system": "Mus musculus", "experiment": "Analgesic activity against p-benzoquinone-induced abdominal constriction in Swiss albino mouse assessed as number of writhings at 100 mg/kg, po", "format": "functional, Abdomen", "method_in_brief": "(§2)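 Test samples given orally in 0.5% CMC; vehicle to controls. 60 min later, 2.5% (v/v) p-benzoquinone in distilled water, 0.1 ml/10 g, given i.p. Mice housed singly; writhes counted for 15 min starting 5 min after injection. Activity is % change from vehicle controls. n = 6; mean ± SEM.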"}, "Mus musculus [3]": {"system": "Mus musculus", "experiment": "Inhibition of carrageenan-induced paw edema in Swiss albino mouse at 25 mg/kg, po after 270 mins relative to control", "format": "functional", "details": "4.5 h", "method_in_brief": "as §1"}, "Mus musculus [4]": {"system": "Mus musculus", "experiment": "Antiinflammatory activity against carrageenan-induced paw edema in Swiss albino mouse assessed as swelling thickness at 200 mg/kg, po after 360 mins", "format": "functional", "method_in_brief": "as §1"}, "Mus musculus [5]": {"system": "Mus musculus", "experiment": "Antiinflammatory activity against carrageenan-induced paw edema in Swiss albino mouse assessed as swelling thickness at 100 mg/kg, po after 180 mins", "format": "functional", "method_in_brief": "as §1"}, "Mus musculus [6]": {"system": "Mus musculus", "experiment": "Inhibition of p-benzoquinone-induced writhing in Swiss albino mouse at 50 mg/kg, po relative to control", "format": "functional", "method_in_brief": "(§3)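 Mice, n = 6 per group, dosed orally with a suspension in 0.5% sodium CMC. 60 min later, 0.1 ml/10 g of 2.5% […] p-benzoquinone in distilled water given ip. Abdominal writhes counted per animal for 15 min, starting 5 min after injection. Expressed as % change in mean writhing count versus vehicle controls.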"}, "Mus musculus [7]": {"system": "Mus musculus", "experiment": "Antiinflammatory activity against carrageenan-induced paw edema in Swiss albino mouse assessed as swelling thickness at 200 mg/kg, po after 270 mins", "format": "functional", "method_in_brief": "as §1"}, "Mus musculus [8]": {"system": "Mus musculus", "experiment": "Inhibition of carrageenan-induced paw edema in Swiss albino mouse at 50 mg/kg, po after 180 mins relative to control", "format": "functional", "details": "3 h", "method_in_brief": "as §1"}, "Mus musculus [9]": {"system": "Mus musculus", "experiment": "Gastric-ulcerogenic effect in Swiss albino mouse assessed as lesions at 50 mg/kg, po", "format": "functional, organism-based", "design": "dose 50 mg/kg", "method_in_brief": "(§4)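 Mice killed under deep ether anesthesia 3 h after the writhing test; the oral dose in 0.5% CMC was the one used in that test. Stomachs removed, opened along the great curvature and examined under a dissecting microscope for lesions or bleeding. Reported as ratio of ulceration; n = 6.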"}, "Mus musculus [10]": {"system": "Mus musculus", "experiment": "Inhibition of carrageenan-induced paw edema in Swiss albino mouse at 25 mg/kg, po after 360 mins relative to control", "format": "functional", "details": "6 h", "method_in_brief": "as §1"}, "Mus musculus [11]": {"system": "Mus musculus", "experiment": "Inhibition of carrageenan-induced paw edema in Swiss albino mouse at 200 mg/kg, po after 180 mins relative to control", "format": "functional", "details": "3 h", "method_in_brief": "as §1"}, "Mus musculus [12]": {"system": "Mus musculus", "experiment": "Inhibition of carrageenan-induced paw edema in Swiss albino mouse at 200 mg/kg, po after 90 mins relative to control", "format": "functional", "details": "1.5 h", "method_in_brief": "as §1"}, "Mus musculus [13]": {"system": "Mus musculus", "experiment": "Inhibition of carrageenan-induced paw edema in Swiss albino mouse at 100 mg/kg, po after 360 mins relative to control", "format": "functional", "details": "6 h", "method_in_brief": "as §1"}, "Mus musculus [14]": {"system": "Mus musculus", "experiment": "Antiinflammatory activity against carrageenan-induced paw edema in Swiss albino mouse assessed as swelling thickness at 25 mg/kg, po after 180 mins", "format": "functional", "method_in_brief": "as §1"}, "Mus musculus [15]": {"system": "Mus musculus", "experiment": "Acute toxicity in Swiss albino mouse assessed as lethal effect at 25 mg/kg/day, po after 72 hrs", "format": "organism-based", "design": "route oral", "details": "in vivo", "method_in_brief": "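Oral single dose suspended in 0.5% carboxymethylcellulose, given after a 24 h fast; food and water returned 1 h after dosing. Vehicle-only controls. Mice observed at 1 h, then once daily for 72 h, for toxic signs and mortality.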"}, "Mus musculus [16]": {"system": "Mus musculus", "experiment": "Inhibition of carrageenan-induced paw edema in Swiss albino mouse at 50 mg/kg, po after 270 mins relative to control", "format": "functional", "details": "4.5 h", "method_in_brief": "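Mice, n = 6 per group. Test agent given orally as a suspension in 0.5% sodium CMC in distilled water; controls received vehicle only. Afterwards, 0.5 mg/25 ll carrageenan in saline (154 mM NaCl) injected subplantar into the right hind paw, saline into the left. Right-minus-left footpad thickness measured by dial gauge caliper every 90 min for 6 h. Inhibition is relative to vehicle-control group means.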"}, "Mus musculus [17]": {"system": "Mus musculus", "experiment": "Analgesic activity against p-benzoquinone-induced abdominal constriction in Swiss albino mouse assessed as number of writhings at 200 mg/kg, po", "format": "functional, Abdomen", "method_in_brief": "as §2"}, "Mus musculus [18]": {"system": "Mus musculus", "experiment": "Antiinflammatory activity against carrageenan-induced paw edema in Swiss albino mouse assessed as swelling thickness at 100 mg/kg, po after 270 mins", "format": "functional", "method_in_brief": "as §1"}, "Mus musculus [19]": {"system": "Mus musculus", "experiment": "Inhibition of p-benzoquinone-induced writhing in Swiss albino mouse at 200 mg/kg, po relative to control", "format": "functional", "method_in_brief": "as §3"}, "Mus musculus [20]": {"system": "Mus musculus", "experiment": "Antiinflammatory activity against carrageenan-induced paw edema in Swiss albino mouse assessed as swelling thickness at 100 mg/kg, po after 90 mins", "format": "functional", "method_in_brief": "as §1"}, "Mus musculus [21]": {"system": "Mus musculus", "experiment": "Inhibition of carrageenan-induced paw edema in Swiss albino mouse at 200 mg/kg, po after 360 mins relative to control", "format": "functional", "details": "6 h", "method_in_brief": "as §1"}, "Mus musculus [22]": {"system": "Mus musculus", "experiment": "Antiinflammatory activity in Swiss albino mouse assessed as inhibition of carrageenan-induced paw edema at 50 mg/kg, po", "format": "functional"}, "Mus musculus [23]": {"system": "Mus musculus", "experiment": "Analgesic activity against p-benzoquinone-induced abdominal constriction in Swiss albino mouse assessed as number of writhings at 25 mg/kg, po", "format": "functional, Abdomen", "method_in_brief": "as §2"}, "Mus musculus [24]": {"system": "Mus musculus", "experiment": "Gastric-ulcerogenic effect in Swiss albino mouse assessed as lesions at 100 mg/kg, po", "format": "functional, organism-based", "design": "dose 100 mg/kg", "method_in_brief": "as §4"}}, "note": "Active and inactive are the calls of the source. The rule behind the calls is not given here."}
{"smiles": "CCS(=O)(=O)c1nc(-c2ccc(Cl)cc2)n[nH]1", "values": [{"measurement": "Activity", "setting": "Mus musculus [1]", "result": "35.4 10^-2mm"}, {"measurement": "Activity", "setting": "Mus musculus [2]", "result": 20.4}, {"measurement": "inhibition in vivo at 25 mg/kg", "setting": "Mus musculus [3]", "result": 10.6, "unit": "%"}, {"measurement": "Activity", "setting": "Mus musculus [4]", "result": "58.4 10^-2mm"}, {"measurement": "Activity", "setting": "Mus musculus [5]", "result": "31 10^-2mm"}, {"measurement": "inhibition in vivo at 50 mg/kg", "setting": "Mus musculus [6]", "result": 59.5, "unit": "%"}, {"measurement": "Activity", "setting": "Mus musculus [7]", "result": "55.4 10^-2mm"}, {"measurement": "inhibition in vivo at 50 mg/kg", "setting": "Mus musculus [8]", "result": 39.2, "unit": "%"}, {"measurement": "Activity", "setting": "Mus musculus [9]", "result": "Active"}, {"measurement": "inhibition in vivo at 25 mg/kg", "setting": "Mus musculus [10]", "result": 15, "unit": "%"}, {"measurement": "inhibition in vivo at 200 mg/kg", "setting": "Mus musculus [11]", "result": 17.7, "unit": "%"}, {"measurement": "inhibition in vivo at 200 mg/kg", "setting": "Mus musculus [12]", "result": 14.5, "unit": "%"}, {"measurement": "inhibition in vivo at 100 mg/kg", "setting": "Mus musculus [13]", "result": 48.7, "unit": "%"}, {"measurement": "Activity", "setting": "Mus musculus [14]", "result": "49.6 10^-2mm"}, {"measurement": "Activity", "setting": "Mus musculus [15]", "result": "Non-toxic"}, {"measurement": "inhibition in vivo at 50 mg/kg", "setting": "Mus musculus [16]", "result": 42.6, "unit": "%"}, {"measurement": "Activity", "setting": "Mus musculus [17]", "result": 44.1}, {"measurement": "Activity", "setting": "Mus musculus [18]", "result": "34.5 10^-2mm"}, {"measurement": "inhibition in vivo at 200 mg/kg", "setting": "Mus musculus [19]", "result": 18.5, "unit": "%"}, {"measurement": "Activity", "setting": "Mus musculus [20]", "result": "27.2 10^-2mm"}, {"measurement": "inhibition in vivo at 200 mg/kg", "setting": "Mus musculus [21]", "result": 18.9, "unit": "%"}, {"measurement": "inhibition in vivo at 50 mg/kg", "setting": "Mus musculus [22]", "result": 40.2, "unit": "%"}, {"measurement": "Activity", "setting": "Mus musculus [23]", "result": 37.8}, {"measurement": "Activity", "setting": "Mus musculus [24]", "result": "Active"}]}
